# Only some compounds are listed: those with a hit (about 5.8% of all), similar ones and a draw of the others.
# T cruzi growth-1 = T. cruzi proliferation inhibition | T. cruzi beta-gal in NIH3T3, GalScreen luminescence, 90 h | inhibition, % at 8.34 µM | actives 5.9% (n = 77,000) | AID 624255;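 active means mean inhibition above about 93%, with at least 55% of replicates each passing it, limit read from the data, passing the limit was not always enough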
# IDH1 mut inh = blocks human IDH1 R132H reductase activity | diaphorase/resazurin fluorescence, 60 min | actives 0.18% (n = 70,000) | O75874 | inhibition, % at 10 µM; in the data active means inhibition above about 34%;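 further: 0% = DMSO and 100% = no enzyme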
# Target sequence (O75874 whole entry R132H): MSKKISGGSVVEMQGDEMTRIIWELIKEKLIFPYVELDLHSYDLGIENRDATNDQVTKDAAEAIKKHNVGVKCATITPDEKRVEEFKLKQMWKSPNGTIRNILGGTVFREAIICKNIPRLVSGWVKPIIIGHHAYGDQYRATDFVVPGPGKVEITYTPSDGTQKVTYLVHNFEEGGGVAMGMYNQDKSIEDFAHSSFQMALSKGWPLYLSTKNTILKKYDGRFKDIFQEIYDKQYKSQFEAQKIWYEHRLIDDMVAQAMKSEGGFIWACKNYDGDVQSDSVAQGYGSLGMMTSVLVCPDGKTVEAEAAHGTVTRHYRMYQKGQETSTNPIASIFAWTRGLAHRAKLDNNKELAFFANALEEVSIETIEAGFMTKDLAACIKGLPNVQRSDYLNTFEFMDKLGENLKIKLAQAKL
# Pf Dd2 growth = P. falciparum Dd2 growth inhibition | SYBR Green, 72 h; hits give low values | activity change, % at 10 µM | actives 2.3% (n = 94,000); in the data active means activity change below about -80%
# GASC1 inh = KDM4C (human) demethylase inhibition; actives 0.15% (n = 96,000); Q9H3R0; inhibition, % at 12.5 µM; GST-KDM4C 2-372, H3K9me3 peptide, LANCE TR-FRET;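 active means mean replicate inhibition above about 25%, with at least 55% of replicates also reaching it, limit read from the data, passing the limit was not always enough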
#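 Compound: one test concentration per compound; Material: GST-GASC-1 enzyme fragment 2-372; Amount: GASC-1 enzyme at 10 nM final in reaction; Also added: H3K9me3 peptide substrate, Fe(II), 2-oxoglutarate; Technique: LANCE TR-FRET; Times: 30 min demethylation and 1 h detection at room temperature.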
# T cruzi growth-2 = Trypanosoma cruzi proliferation inhibition | T. cruzi beta-gal in NIH3T3, GalScreen luminescence, 90 h | shares compounds with T cruzi growth-1 | AID 651739 | inhibition, % at 8.35 µM | actives 72% (n = 5,600);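 active means mean replicate inhibition above about 95% and at least 55% of replicates individually reaching it, limit read from the data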
# T cruzi growth-3 = Trypanosoma cruzi proliferation inhibition; shares compounds with T cruzi growth-1; T. cruzi beta-gal in NIH3T3, GalScreen luminescence, 90 h; inhibition, % at 2.09 µM; actives 21% (n = 5,600);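 active means mean inhibition above about 95%, with at least 55% of replicates also reaching it, limit read from the data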;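 further: plate controls were neutral control median for no effect and positive control median for full effect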
# 3T3 cytotox = cytotoxicity in mouse NIH/3T3 fibroblasts; shares compounds with T cruzi growth-1; actives 14% (n = 5,600); cytotoxicity (signal decrease), % at 8.35 µM; NIH/3T3 viability, CellTiter-Glo ATP luminescence, 90 h;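 active means mean signal decrease across replicates above about 35% based on untreated-well scatter, with enough replicates individually passing, limit read from the data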;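 further: 0% = median of neutral control wells and 100% = median of positive control wells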
# NIH3T3 tox 2 = NIH/3T3 (mouse) viability loss; actives 56% (n = 5,600); NIH/3T3 viability, CellTiter-Glo ATP luminescence, 90 h; AID 651744; inhibition, % at 24.9 µM; shares compounds with T cruzi growth-1;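 active means mean loss of cell viability signal at or above a set limit, and enough replicates individually reaching it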;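 further: 0% = median of neutral control wells and 100% = median of positive control wells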
# * = called active by the depositor; ? = inconclusive; · = no result given.
SMILES,T cruzi growth-1,IDH1 mut inh,Pf Dd2 growth,GASC1 inh,T cruzi growth-2,T cruzi growth-3,3T3 cytotox,NIH3T3 tox 2
O=[N+]([O-])c1cc(C(F)(F)F)ccc1NCCNS(=O)(=O)c1ccc(Br)cc1,·,-0.1,·,·,·,·,·,·
COc1ccc(-c2nnc(SCC(=O)Nc3ccc(Br)c(C)c3C)n2C)cc1,·,-0.2,·,·,·,·,·,·
C[C@H](O)C#Cc1ccc([C@H]2[C@@H](CO)N3CCCCN(C(=O)c4cccc(F)c4)C[C@@H]23)cc1,103.9*,·,42.5,-0.9,88.9,62.1,-13.6,24.0
CC1=CC(C)(C)N2C(=O)C(=O)c3cc(OC(=O)CN4C(=O)c5cccc6cccc(c56)C4=O)cc1c32,·,2.4,·,·,·,·,·,·
COc1ccccc1NC(=O)N1C[C@H](O)COC[C@H]2O[C@H](CC(=O)NCCc3ccncc3)CC[C@@H]21,?,·,·,-0.9,36.0,-3.5,-0.6,-0.7
Cc1ccc(S(=O)(=O)Nc2ccc3c(c2)C(=O)N([C@H](C)CO)C[C@H](C)[C@@H](CN(C)S(=O)(=O)c2ccc(F)cc2)OCCCC[C@H](C)O3)cc1,·,·,-72.9,4.3,·,·,·,·
COc1cccc(-c2cnc3c(c2)C(=O)N([C@H](C)CO)C[C@H](C)[C@H](CN(C)Cc2cccc(C(F)(F)F)c2)O3)c1,?,4.1,-17.8,0.4,107.1*,80.2,30.0,61.2*
Cc1cc(NC(=O)c2nn3c(C(F)(F)F)cc(-c4ccccc4)nc3c2Cl)n(-c2ccccc2)n1,·,0.6,·,·,·,·,·,·
C[C@@H]1CCCCO[C@H](CN(C)Cc2ccc(Cl)c(Cl)c2)[C@@H](C)CN([C@H](C)CO)C(=O)c2cc(NS(=O)(=O)c3cccs3)ccc2O1,116.5*,·,-21.3,0.4,105.2*,1.9,8.7,56.7*
COc1ccccc1S(=O)(=O)N(C)C[C@@H]1Oc2cc(/C=C/c3ccccc3)ccc2S(=O)(=O)N([C@H](C)CO)C[C@H]1C,123.8*,-0.1,?,1.7,104.8*,103.4*,63.2*,70.8*
C[C@H]1CN([C@@H](C)CO)C(=O)c2cc(NC(=O)C3CC3)ccc2O[C@H]1CN(C)Cc1ccc(C(=O)Nc2ccccc2N)cc1,·,0.4,-53.0,-0.9,·,·,·,·
Cn1c(SCC(=O)Nc2ccccc2[N+](=O)[O-])nc2ccccc2c1=O,·,2.9,·,·,·,·,·,·
O=C(Nc1ccccc1)N1CCCCN2[C@H](C1)[C@@H](c1ccc(C#CC3CC3)cc1)[C@@H]2CO,105.2*,·,1.2,-0.3,95.7*,80.2,42.9*,103.6*
Cc1cc(C(F)(F)F)nc2snc(Br)c12,·,-0.1,·,·,·,·,·,·
N#C[C@@H]1[C@@H](c2ccc(C3=CCCCC3)cc2)[C@H](CO)N1C(=O)c1cccc(F)c1,100.3*,·,14.6,-0.7,87.6,32.7,5.2,75.7*
CCn1c(SCC(=O)Nc2cc(C)ccc2OC)nnc1-c1ccc(Cl)cc1,·,0.0,·,·,·,·,·,·
C[C@@H]1CN([C@H](C)CO)C(=O)c2cccc(NC(=O)c3ccncc3)c2O[C@H]1CN(C)Cc1ccc(-c2ccccc2)cc1,107.4*,·,-78.6,1.3,94.2,85.0,49.9*,41.2*
C[C@H](CO)N1C[C@H](C)[C@H](CN(C)C(=O)Nc2ccccc2F)Oc2ncc(/C=C/c3ccccc3)cc2C1=O,102.4,0.9,-32.6,0.9,·,·,·,·
C[C@H](CO)N1C[C@H](C)[C@@H](CN(C)C(=O)Nc2cccc3ccccc23)OCCCC[C@H](C)Oc2ccc(NS(=O)(=O)c3ccc(F)cc3)cc2C1=O,104.8*,·,-75.2,-1.9,105.9*,?,-20.2,13.6
COc1ccc(NC(=O)Nc2ccc3c(c2)C(=O)N([C@@H](C)CO)C[C@H](C)[C@H](CN(C)C(=O)NC2CCCCC2)OCCCC[C@H](C)O3)cc1,?,·,-60.8,-2.4,109.6*,3.4,1.7,-29.2
CN1CCN(c2ccccc2NC(=O)COc2ccc([N+](=O)[O-])cc2)CC1,·,0.3,·,·,·,·,·,·

# Screening data: PubChem, Broad Institute
